In brackets after ≈: the same amount, converted by molar mass. Activity calls are given as the source filed them. The rule behind the calls is not given here.
Experiments:
[1] = test system: Human alphaherpesvirus 1; assay: Antiviral activity against Herpesvirus 1 infected in human KB cells assessed as virus-induced cytopathic effect after 72 hrs; format: functional; conditions: Human alphaherpesvirus 1, 72 h
Method in brief: (§1)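 KB (human nasopharyngeal carcinoma) monolayers, 18-24 h old, infected with 320 CCID₅₀ of herpes virus type 1 or type 2. Compound added within 15 min at half-log dilutions from 1000 to 1 μg/ml. Incubated 72 h at 37°. CPE scored microscopically 0-4. Virus rating is the summed (virus control − treated) CPE differences across drug levels, halved at levels showing partial toxicity.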

[2] = test system: Human alphaherpesvirus 2; assay: Antiviral activity against Herpesvirus 2 infected in human KB cells assessed as virus-induced cytopathic effect after 72 hrs; format: functional, organism-based; method in brief: as §1
[3] = test system: Vaccinia virus; assay: Antiviral activity against Vaccinia virus infected in human KB cells assessed as virus-induced cytopathic effect after 72 hrs; format: functional, organism-based; conditions: Orthopoxvirus vaccinia
[4] = test system: Human alphaherpesvirus 1; assay: Antiviral activity against Herpesvirus 1 123 infected in Swiss mouse assessed as increase in survival at MTD, ic administered as single dose 6 hrs post infection relative to control; format: functional, organism-based
Method in brief: (§2)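 18-20-g Swiss mice inoculated intracerebrally with an LD₇₅ of herpes virus type 1 strain 123 to induce encephalitis. One intracerebral drug treatment given 6 h after virus inoculation. Survivors counted against untreated infected controls.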

[5] = Cytotoxicity against human KB cells after 72 hrs; format: cell-based
[6] = test system: Human alphaherpesvirus 1; assay: Antiviral activity against Herpesvirus 1 123 infected in Swiss mouse assessed as increase in survival at 0.31 to 1.25 mg/kg, ic administered as single dose 6 hrs post infection relative to control; format: functional, organism-based; method in brief: as §2
[7] = Therapeutic index, ratio of MTD for Swiss mouse to MID for Herpesvirus 1 123 infected in Swiss mouse; conditions: read-out: TI
Method in brief: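 Therapeutic index = maximum tolerated dose / minimum inhibitory dose, based on survivors/total among treated infected mice. The ic regimen was a single MTD dose at 6 h post-inoculation. The ip regimen was b.i.d. ×9 from 4 h. Uninfected toxicity controls were run alongside.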

[8] = test system: Mus musculus; assay: Toxicity in Swiss mouse assessed as weight loss at 52 mg/kg/day, ip; format: organism-based; set-up: route intraperitoneal; conditions: in vivo
Method in brief: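 Uninfected toxicity-control Swiss mice (18-20 g) dosed intraperitoneally b.i.d. ×9 at 104 or 52 mg/kg/day, in parallel with the infected groups. Body weight and survivors/total recorded.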

[9] = test system: Human alphaherpesvirus 1; assay: Antiviral activity against Herpesvirus 1 123 infected in Swiss mouse assessed as increase in survival at 52 mg/kg/day, ip; format: functional, organism-based
Method in brief: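 Encephalitis induced in 18-20-g Swiss mice by intracerebral LD₇₅ of herpes virus type 1 strain 123. Drug given intraperitoneally b.i.d. ×9 starting 4 h post-inoculation at 104, 52 or 26 mg/kg/day, with saline controls. Survivors/total compared by Fisher's exact test; survival time compared by t test.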

[10] = test system: Human alphaherpesvirus 1; assay: Antiviral activity against Herpesvirus 1 123 infected in Swiss mouse assessed as increase in survival time at 26 mg/kg/day, ip relative to control; format: functional, organism-based
Method in brief: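 Dosed intraperitoneally b.i.d. for 9 days, starting 4 h after virus inoculation. Infected animals were compared with saline controls. Survival time was assessed by t test.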

Compound | MIC [1] [µg/mL] | Activity [2] | Activity [3] | Activity [4] | MCC at 72 h [5] [µg/mL] | Activity [6] | selectivity ratio [7] | Activity [8] | Activity [9] | Survival [10]
Nc1nc(O)c2ncn([C@@H]3O[C@H](CO)[C@H](O)[C@H]3O)c2n1 | 10 (≈ 35.3 µM) | Active | inactive | Active |  |  |  |  |  | 
Nc1nc(O)c2ncn([C@@H]3O[C@H](COP(=O)(O)O)[C@H](O)[C@H]3O)c2n1 | 10 (≈ 27.5 µM) | Active | inactive | Active | 3.2 |  |  |  |  | 
Nc1nc2c(ncn2[C@@H]2O[C@@H]3COP(=O)(O)O[C@@H]3[C@H]2O)c(=O)[nH]1 | 32 (≈ 92.7 µM) | Active | inactive | Active | 32 | Active | ≥ 4 | Toxic | Active | Active
Nc1ncnc2c1ncn2[C@@H]1O[C@H](CO)[C@@H](O)[C@@H]1O [VIDARABINE] | 3.2 (≈ 12 µM) | Active | Active | Active | 3.2 |  |  |  |  | 
Nc1nc2c(ncn2[C@@H]2O[C@H](CO)[C@H](O)[C@H]2O)c(=O)[nH]1 |  |  |  |  | 10 |  |  |  |  | 
